{"source": "paper PMC10464598", "about": "(RSC Advances, 2023)"}
{"target": "urease (Canavalia ensiformis, UniProt P07374)", "sequence (P07374 whole entry, looked up)": "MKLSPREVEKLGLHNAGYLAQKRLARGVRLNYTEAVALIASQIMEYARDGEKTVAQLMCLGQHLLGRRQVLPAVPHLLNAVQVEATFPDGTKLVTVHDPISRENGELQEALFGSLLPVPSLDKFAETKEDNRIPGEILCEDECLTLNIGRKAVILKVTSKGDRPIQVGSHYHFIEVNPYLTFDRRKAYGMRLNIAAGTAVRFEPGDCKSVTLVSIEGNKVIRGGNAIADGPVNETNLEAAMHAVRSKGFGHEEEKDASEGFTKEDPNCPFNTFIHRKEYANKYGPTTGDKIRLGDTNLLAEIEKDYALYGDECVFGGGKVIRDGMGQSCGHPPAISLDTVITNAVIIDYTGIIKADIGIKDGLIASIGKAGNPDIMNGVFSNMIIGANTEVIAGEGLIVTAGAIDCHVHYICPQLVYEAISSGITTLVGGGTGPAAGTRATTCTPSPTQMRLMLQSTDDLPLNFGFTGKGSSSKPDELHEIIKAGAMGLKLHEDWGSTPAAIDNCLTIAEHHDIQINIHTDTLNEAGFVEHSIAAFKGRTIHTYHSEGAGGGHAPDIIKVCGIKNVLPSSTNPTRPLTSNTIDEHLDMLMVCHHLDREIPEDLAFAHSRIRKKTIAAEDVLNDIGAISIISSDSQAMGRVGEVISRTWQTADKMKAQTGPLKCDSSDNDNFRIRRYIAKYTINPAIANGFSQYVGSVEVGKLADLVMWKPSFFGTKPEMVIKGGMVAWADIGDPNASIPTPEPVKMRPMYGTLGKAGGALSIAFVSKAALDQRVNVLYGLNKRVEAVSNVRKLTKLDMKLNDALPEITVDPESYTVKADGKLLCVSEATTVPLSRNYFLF", "experiment": "Urease inhibition assay", "format": "biochemical", "how_it_was_run": "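Test compound was preincubated with urease (enzyme solution 5 U ml−1) in buffer for 10 min at 37 °C. Alkaline and phenolic reagents were then added, and absorbance was read at 625 nm. Thiourea served as the standard inhibitor. Assays were run in triplicate. % inhibition = (A control − A sample)/A control × 100. IC50 was obtained by non-linear regression of % inhibition against concentration.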", "units": {"IC50": "µM"}}
{"smiles": "CC(c1ccc(-c2ccccc2)c(F)c1)c1nnc(-c2cccc3ccccc23)o1", "note": "(stereo not drawn) [Compound 5, 2-(1-(2-Fluoro-[1,1′-biphenyl]-4-yl)ethyl)-5-(naphthalen-1-yl)-1,3,4-oxadiazole]", "IC50": "39 ± 1.2"}
{"smiles": "CC(c1ccc(-c2ccccc2)c(F)c1)c1nnc(-c2ccc(O)c(O)c2O)o1", "note": "(stereo not drawn) [Compound 6, 4-(5-(1-(2-Fluoro-[1,1′-biphenyl]-4-yl)ethyl)-1,3,4-oxadiazol-2-yl) benzene-1,2,3-triol]", "IC50": "20 ± 0.5"}
{"smiles": "CC(c1ccc(-c2ccccc2)c(F)c1)c1nnc(-c2ccccc2N)o1", "note": "(stereo not drawn) [Compound 7, 2-(5-(1-(2-Fluoro-[1,1′-biphenyl]-4-yl)ethyl)-1,3,4-oxadiazol-2-yl) aniline]", "IC50": "16 ± 0.1"}
{"smiles": "CC(c1ccc(-c2ccccc2)c(F)c1)c1nnc(-c2cccc([N+](=O)[O-])c2)o1", "note": "(stereo not drawn) [Compound 8, 2-(1-(2-Fluoro-[1,1′-biphenyl]-4-yl)ethyl)-5-(3-nitrophenyl)-1,3,4-oxadiazole]", "IC50": "41 ± 1.2"}
{"smiles": "COc1ccc(Br)cc1-c1nnc(C(C)c2ccc(-c3ccccc3)c(F)c2)o1", "note": "(stereo not drawn) [Compound 9, 2-(5-Bromo-2-methoxyphenyl)-5-(1-(2-fluoro-[1,1′-biphenyl]-4-yl)ethyl)-1,3,4-oxadiazole]", "IC50": "72 ± 1.2"}
{"smiles": "COc1ccc(-c2nnc(C(C)c3ccc(-c4ccccc4)c(F)c3)o2)c(OC)c1OC", "note": "(stereo not drawn) [Compound 10, 2-(2,3,4-Trimethoxyphenyl)-5-(1-(2-fluoro-[1,1′-biphenyl]-4-yl)ethyl)-1,3,4-oxadiazole]", "IC50": "20 ± 0.5"}
{"smiles": "CC(c1ccc(-c2ccccc2)c(F)c1)c1nnc(-c2cc([N+](=O)[O-])ccc2Cl)o1", "note": "(stereo not drawn) [Compound 11, 2-(2-Chloro-5-nitrophenyl)-5-(1-(2-fluoro-[1,1′-biphenyl]-4-yl)ethyl)-1,3,4-oxadiazole]", "IC50": "41 ± 1.2"}
{"smiles": "CCOc1ccc(-c2nnc(C(C)c3ccc(-c4ccccc4)c(F)c3)o2)c(OC)c1", "note": "(stereo not drawn) [Compound 12, 2-(4-Ethoxy-2-methoxyphenyl)-5-(1-(2-fluoro-[1,1′-biphenyl]-4-yl)ethyl)-1,3,4-oxadiazole]", "IC50": "74 ± 1.3"}
{"smiles": "COc1cc(-c2nnc(C(C)c3ccc(-c4ccccc4)c(F)c3)o2)ccc1F", "note": "(stereo not drawn) [Compound 13, 2-(4-Fluoro-3-methoxyphenyl)-5-(1-(2-fluoro-[1,1′-biphenyl]-4-yl)ethyl)-1,3,4-oxadiazole]", "IC50": "16 ± 0.9"}
{"smiles": "CCOc1cc(-c2nnc(C(C)c3ccc(-c4ccccc4)c(F)c3)o2)ccc1OC", "note": "(stereo not drawn) [Compound 14, 2-(3-Ethoxy-4-methoxyphenyl)-5-(1-(2-fluoro-[1,1′-biphenyl]-4-yl)ethyl)-1,3,4-oxadiazole]", "IC50": "35 ± 1.2"}
{"smiles": "COc1cccc(OC)c1-c1nnc(C(C)c2ccc(-c3ccccc3)c(F)c2)o1", "note": "(stereo not drawn) [Compound 15, 2-(2,6-Dimethoxyphenyl)-5-(1-(2-fluoro-[1,1′-biphenyl]-4-yl)ethyl)-1,3,4-oxadiazole]", "IC50": "31 ± 1.2"}
{"smiles": "CC(c1ccc(-c2ccccc2)c(F)c1)c1nnc(-c2ccc([N+](=O)[O-])cc2)o1", "note": "(stereo not drawn) [Compound 16, 2-(1-(2-Fluoro-[1,1′-biphenyl]-4-yl)ethyl)-5-(4-nitrophenyl)-1,3,4-oxadiazole]", "IC50": "13 ± 0.2"}
{"smiles": "COc1ccc(-c2nnc(C(C)c3ccc(-c4ccccc4)c(F)c3)o2)c(Cl)c1OC", "note": "(stereo not drawn) [Compound 17, 2-(2-Chloro-3,4-dimethoxyphenyl)-5-(1-(2-fluoro-[1,1′-biphenyl]-4-yl)ethyl)-1,3,4-oxadiazole]", "IC50": "36 ± 1.2"}
{"smiles": "COc1cc(-c2nnc(C(C)c3ccc(-c4ccccc4)c(F)c3)o2)ccc1Oc1ccccc1", "note": "(stereo not drawn) [Compound 19, 2-(1-(2-Fluoro-[1,1′-biphenyl]-4-yl)ethyl)-5-(3-methoxy-4-phenoxyphenyl)-1,3,4-oxadiazole]", "IC50": "16 ± 0.3"}
{"smiles": "COc1ccccc1-c1nnc(C(C)c2ccc(-c3ccccc3)c(F)c2)o1", "note": "(stereo not drawn) [Compound 20, 2-(1-(2-Fluoro-[1,1′-biphenyl]-4-yl)ethyl)-5-(2-methoxyphenyl)-1,3,4-oxadiazole]", "IC50": "12 ± 0.9"}
{"smiles": "CC(c1ccc(-c2ccccc2)c(F)c1)c1nnc(-c2ccc(Br)cc2)o1", "note": "(stereo not drawn) [Compound 21, 2-(4-Bromophenyl)-5-(1-(2-fluoro-[1,1′-biphenyl]-4-yl)ethyl)-1,3,4-oxadiazole]", "IC50": "13 ± 0.2"}
{"smiles": "COc1ccc(-c2nnc(C(C)c3ccc(-c4ccccc4)c(F)c3)o2)c(F)c1", "note": "(stereo not drawn) [Compound 22, 2-(2-Fluoro-4-methoxyphenyl)-5-(1-(2-fluoro-[1,1′-biphenyl]-4-yl)ethyl)-1,3,4-oxadiazole]", "IC50": "31 ± 1.4"}
{"smiles": "COc1cc(-c2nnc(C(C)c3ccc(-c4ccccc4)c(F)c3)o2)cc(OC)c1Br", "note": "(stereo not drawn) [Compound 23, 2-(4-Bromo-3,5-dimethoxyphenyl)-5-(1-(2-fluoro-[1,1′-biphenyl]-4-yl)ethyl)-1,3,4-oxadiazole]", "IC50": "37 ± 1.4"}
{"smiles": "CC(c1ccc(-c2ccccc2)c(F)c1)c1nnc(-c2ccc(Br)cc2F)o1", "note": "(stereo not drawn) [Compound 24, 2-(4-Bromo-2-fluorophenyl)-5-(1-(2-fluoro-[1,1′-biphenyl]-4-yl)ethyl)-1,3,4-oxadiazole]", "IC50": "13 ± 0.1"}
{"smiles": "COc1ccc(OC)c(-c2nnc(C(C)c3ccc(-c4ccccc4)c(F)c3)o2)c1", "note": "(stereo not drawn) [Compound 25, 2-(2,5-Dimethoxyphenyl)-5-(1-(2-fluoro-[1,1′-biphenyl]-4-yl)ethyl)-1,3,4-oxadiazole]", "IC50": "35 ± 1.5"}
{"smiles": "CC(c1ccc(-c2ccccc2)c(F)c1)c1nnc(-c2cccc(C(F)(F)F)c2)o1", "note": "(stereo not drawn) [Compound 26, 2-(1-(2-Fluoro-[1,1′-biphenyl]-4-yl)ethyl)-5-(3-(trifluoromethyl)phenyl)-1,3,4-oxadiazole]", "IC50": "12 ± 0.1"}
{"smiles": "CSc1ccc(-c2nnc(C(C)c3ccc(-c4ccccc4)c(F)c3)o2)cc1", "note": "(stereo not drawn) [Compound 27, 2-(1-(2-Fluoro-[1,1′-biphenyl]-4-yl)ethyl)-5-(4-(methylthio)phenyl)-1,3,4-oxadiazole]", "IC50": "34 ± 2.4"}
{"smiles": "CC(c1ccc(-c2ccccc2)c(F)c1)c1nnc(-c2ccc(O)c(Br)c2)o1", "note": "(stereo not drawn) [Compound 28, 2-Bromo-4-(5-(1-(2-fluoro-[1,1′-biphenyl]-4-yl)ethyl)-1,3,4-oxadiazol-2-yl)phenol]", "IC50": "14 ± 0.3"}
{"smiles": "CC(c1ccc(-c2ccccc2)c(F)c1)c1nnc(-c2ccc(-c3ccccc3)c(F)c2)o1", "note": "(stereo not drawn) [Compound 29, 2-(2-Fluoro-[1,1′-biphenyl]-4-yl)-5-(1-(2-fluoro-[1,1′-biphenyl]-4-yl)ethyl)-1,3,4-oxadiazole]", "IC50": "41 ± 1.4"}
{"smiles": "Cc1ccc(-c2nnc(C(C)c3ccc(-c4ccccc4)c(F)c3)o2)s1", "note": "(stereo not drawn) [Compound 30, 2-(1-(2-Fluoro-[1,1′-biphenyl]-4-yl)ethyl)-5-(5-methylthiophen-2-yl)-1,3,4-oxadiazole]", "IC50": "12 ± 0.1"}
{"smiles": "CC(c1ccc(-c2ccccc2)c(F)c1)c1nnc(-c2cccc(O)c2O)o1", "note": "(stereo not drawn) [Compound 31, 3-(5-(1-(2-Fluoro-[1,1′-biphenyl]-4-yl)ethyl)-1,3,4-oxadiazol-2-yl)benzene-1,2-diol]", "IC50": "15 ± 0.3"}
{"smiles": "CC(c1ccc(-c2ccccc2)c(F)c1)c1nnc(-c2ccccc2[N+](=O)[O-])o1", "note": "(stereo not drawn) [Compound 32, 2-(1-(2-Fluoro-[1,1′-biphenyl]-4-yl)ethyl)-5-(2-nitrophenyl)-1,3,4-oxadiazole]", "IC50": "15 ± 0.3"}
